{"data": "Measurements gathered from unrelated publications", "cell line": "COLO 205", "read-out": "cell growth or viability"}
{"SMILES": "CC(C)C[C@H](NC(=O)[C@H](Cc1ccccc1)NC(=O)c1cnccn1)B(O)O", "method": "ATP luminescence", "quantity": "IC50", "value": "22 nM"}
{"SMILES": "COc1cc2ccc(=O)oc2cc1OC", "method": "MTT", "time": "24 h", "quantity": "IC50", "value": "> 100000 nM"}
{"SMILES": "CC(C)[C@H](N)c1nc2cc(-c3ccncc3F)sc2c(=O)[nH]1", "method": "MTT", "quantity": "IC50", "value": "24.8 nM"}
{"SMILES": "COc1c2ccoc2c(OCC=C(C)C)c2oc(=O)ccc12", "method": "MTT", "time": "24 h", "quantity": "IC50", "value": "> 100000 nM"}
{"SMILES": "COc1cccc(Oc2ccccc2NC(=O)CNC(=O)c2cccc3ccccc23)c1", "method": "SRB", "time": "48 h", "quantity": "GI50", "value": "282 nM"}
{"SMILES": "Cc1cc(-c2cc3nc([C@@H](N)C(C)C)[nH]c(=O)c3s2)ccn1", "method": "MTT", "quantity": "IC50", "value": "1410 nM"}
{"SMILES": "COc1ccc(C(=O)/C=C/c2cccc(Cl)c2)cc1S(N)(=O)=O", "method": "SRB", "concentration": "10 µM", "quantity": "inhibition", "value": "165%"}
{"SMILES": "COc1cc(Nc2nccc(-c3cnn4nc(OC)ccc34)n2)cc(C(F)(F)F)c1", "method": "ATP luminescence", "quantity": "IC50", "value": "510 nM"}
{"SMILES": "CC(C)[C@H](N)c1nc2cc(-c3ccnc(F)c3)sc2c(=O)[nH]1", "method": "MTT", "quantity": "IC50", "value": "89.3 nM"}
{"SMILES": "COc1ccc(C(=O)/C=C/c2ccccc2Br)cc1S(N)(=O)=O", "method": "SRB", "time": "48 h", "quantity": "GI50", "value": "2200 nM"}
